Source: ChEMBL document CHEMBL1150108, “Isolation of S-n-butylcysteine sulfoxide and six n-butyl-containing thiosulfinates from Allium siculum” (2002)

Tests used:
Type in all cases: functional
[1] = system: Bacillus cereus; assay: Antibacterial activity against Bacillus cereus ATCC 11778 at 30 ug/disk after overnight incubation by agar diffusion test; conditions: read-out: Diameter of inhibition zone
How it was run: (§1)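 Commercial antibiotic control disks were placed on agar plates seeded with the named strain. Plates were incubated overnight at 37 °C, and the diameter of the inhibition zone around each disk was measured in mm.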

[2] = system: Staphylococcus aureus; assay: Antibacterial activity against Staphylococcus […] at 30 ug/disk after overnight incubation by agar diffusion test; conditions: read-out: Diameter of inhibition zone; how it was run: as §1
[3] = system: Streptococcus agalactiae; assay: Antibacterial activity against Streptococcus agalactiae ATCC 13813 at 30 ug/disk after overnight incubation by agar diffusion test; conditions: read-out: Diameter of inhibition zone; how it was run: as §1
[4] = system: Escherichia coli; assay: Antibacterial activity against Escherichia coli ATCC 25922 at 30 ug/disk after overnight incubation by agar diffusion test; conditions: read-out: Diameter of inhibition zone; how it was run: as §1
[5] = system: Pseudomonas aeruginosa; assay: Antibacterial activity against Pseudomonas aeruginosa ATCC 27853 at 30 ug/disk after overnight incubation by agar diffusion test; conditions: read-out: Diameter of inhibition zone; how it was run: as §1
[6] = system: Stenotrophomonas maltophilia; assay: Antibacterial activity against Stenotrophomonas maltophilia ATCC 13637 at 30 ug/disk after overnight incubation by agar diffusion test; conditions: read-out: Diameter of inhibition zone; how it was run: as §1
[7] = system: Klebsiella pneumoniae subsp. pneumoniae; assay: Antibacterial activity against Klebsiella pneumoniae subsp. pneumoniae ATCC 13833 at 30 ug/disk after overnight incubation by agar diffusion test; conditions: read-out: Diameter of inhibition zone; how it was run: as §1
[8] = system: Bacillus cereus; assay: Antibacterial activity against Bacillus cereus ATCC 11778 at 10 ug/disk after overnight incubation by agar diffusion test; conditions: for zone of inhibition at 10 µg/disc: read-out: Diameter of inhibition zone
How it was run: (§2)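 Disk diffusion on agar plates seeded with the named strain. Test samples were dissolved in EtOH, and a 10 µL aliquot was applied to a 6 mm paper disk to give 10, 250 or 500 µg per disk. Commercial antibiotic disks served as controls. Plates were incubated overnight at 37 °C, and the diameter of the inhibition zone around each disk was read in mm.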

[9] = system: Streptococcus agalactiae; assay: Antibacterial activity against Streptococcus agalactiae ATCC 13813 at 10 ug/disk after overnight incubation by agar diffusion test; conditions: for zone of inhibition at 10 µg/disc: read-out: Diameter of inhibition zone; how it was run: as §2
[10] = system: Stenotrophomonas maltophilia; assay: Antibacterial activity against Stenotrophomonas maltophilia ATCC 13637 at 10 ug/disk after overnight incubation by agar diffusion test; conditions: for zone of inhibition at 10 µg/disc: read-out: Diameter of inhibition zone; how it was run: as §2
[11] = system: Klebsiella pneumoniae subsp. pneumoniae; assay: Antibacterial activity against Klebsiella pneumoniae subsp. pneumoniae ATCC 13833 at 10 ug/disk after overnight incubation by agar diffusion test; conditions: for zone of inhibition at 10 µg/disc: read-out: Diameter of inhibition zone; how it was run: as §2
[12] = system: Bacillus cereus; assay: Antibacterial activity against Bacillus cereus ATCC 11778 at 250 ug/disk after overnight incubation by agar diffusion test; conditions: read-out: Diameter of inhibition zone; how it was run: as §2
[13] = system: Bacillus cereus; assay: Antibacterial activity against Bacillus cereus ATCC 11778 at 500 ug/disk after overnight incubation by agar diffusion test; conditions: read-out: Diameter of inhibition zone; how it was run: as §2
[14] = system: Staphylococcus aureus; assay: Antibacterial activity against Staphylococcus […] at 10 ug/disk after overnight incubation by agar diffusion test; conditions: read-out: Diameter of inhibition zone; how it was run: as §2
[15] = system: Staphylococcus aureus; assay: Antibacterial activity against Staphylococcus […] at 250 ug/disk after overnight incubation by agar diffusion test; conditions: read-out: Diameter of inhibition zone; how it was run: as §2
[16] = system: Staphylococcus aureus; assay: Antibacterial activity against Staphylococcus […] at 500 ug/disk after overnight incubation by agar diffusion test; conditions: read-out: Diameter of inhibition zone; how it was run: as §2
[17] = system: Streptococcus agalactiae; assay: Antibacterial activity against Streptococcus agalactiae ATCC 13813 at 250 ug/disk after overnight incubation by agar diffusion test; conditions: read-out: Diameter of inhibition zone; how it was run: as §2
[18] = system: Escherichia coli; assay: Antibacterial activity against Escherichia coli ATCC 25922 at 10 ug/disk after overnight incubation by agar diffusion test; conditions: read-out: Diameter of inhibition zone; how it was run: as §2
[19] = system: Streptococcus agalactiae; assay: Antibacterial activity against Streptococcus agalactiae ATCC 13813 at 500 ug/disk after overnight incubation by agar diffusion test; conditions: read-out: Diameter of inhibition zone; how it was run: as §2
[20] = system: Escherichia coli; assay: Antibacterial activity against Escherichia coli ATCC 25922 at 250 ug/disk after overnight incubation by agar diffusion test; conditions: read-out: Diameter of inhibition zone; how it was run: as §2
[21] = system: Escherichia coli; assay: Antibacterial activity against Escherichia coli ATCC 25922 at 500 ug/disk after overnight incubation by agar diffusion test; conditions: read-out: Diameter of inhibition zone; how it was run: as §2
[22] = system: Pseudomonas aeruginosa; assay: Antibacterial activity against Pseudomonas aeruginosa ATCC 27853 at 10 ug/disk after overnight incubation by agar diffusion test; conditions: read-out: Diameter of inhibition zone; how it was run: as §2
[23] = system: Pseudomonas aeruginosa; assay: Antibacterial activity against Pseudomonas aeruginosa ATCC 27853 at 250 ug/disk after overnight incubation by agar diffusion test; conditions: read-out: Diameter of inhibition zone; how it was run: as §2
[24] = system: Pseudomonas aeruginosa; assay: Antibacterial activity against Pseudomonas aeruginosa ATCC 27853 at 500 ug/disk after overnight incubation by agar diffusion test; conditions: read-out: Diameter of inhibition zone; how it was run: as §2
[25] = system: Stenotrophomonas maltophilia; assay: Antibacterial activity against Stenotrophomonas maltophilia ATCC 13637 at 250 ug/disk after overnight incubation by agar diffusion test; conditions: read-out: Diameter of inhibition zone; how it was run: as §2
[26] = system: Stenotrophomonas maltophilia; assay: Antibacterial activity against Stenotrophomonas maltophilia ATCC 13637 at 500 ug/disk after overnight incubation by agar diffusion test; conditions: read-out: Diameter of inhibition zone; how it was run: as §2
[27] = system: Klebsiella pneumoniae subsp. pneumoniae; assay: Antibacterial activity against Klebsiella pneumoniae subsp. pneumoniae ATCC 13833 at 250 ug/disk after overnight incubation by agar diffusion test; conditions: read-out: Diameter of inhibition zone; how it was run: as §2
[28] = system: Klebsiella pneumoniae subsp. pneumoniae; assay: Antibacterial activity against Klebsiella pneumoniae subsp. pneumoniae ATCC 13833 at 500 ug/disk after overnight incubation by agar diffusion test; conditions: read-out: Diameter of inhibition zone; how it was run: as §2

Molecule | zone of inhibition at 10 µg/disc [8] | zone of inhibition at 250 µg/disc [12] | zone of inhibition at 500 µg/disc [13] | zone of inhibition at 10 µg/disc [14] | zone of inhibition at 250 µg/disc [15] | zone of inhibition at 500 µg/disc [16] | zone of inhibition at 10 µg/disc [9] | zone of inhibition at 250 µg/disc [17] | zone of inhibition at 10 µg/disc [18] | zone of inhibition at 500 µg/disc [19] | zone of inhibition at 250 µg/disc [20] | zone of inhibition at 500 µg/disc [21] | zone of inhibition at 10 µg/disc [22] | zone of inhibition at 250 µg/disc [23] | zone of inhibition at 500 µg/disc [24] | zone of inhibition at 10 µg/disc [10] | zone of inhibition at 250 µg/disc [25] | zone of inhibition at 500 µg/disc [26] | zone of inhibition at 10 µg/disc [11] | zone of inhibition at 250 µg/disc [27] | other results
CN(C)[C@@H]1C(O)=C(C(N)=O)C(=O)[C@@]2(O)C(O)=C3C(=O)c4c(O)cccc4[C@@](C)(O)[C@H]3C[C@@H]12 [TETRACYCLINE] | – | – | – | – | – | – | – | – | – | – | – | – | – | – | – | – | – | – | – | – | zone of inhibition at 30 µg/disc [1]: 27 mm; zone of inhibition at 30 µg/disc [2]: 20 mm; zone of inhibition at 30 µg/disc [3]: 28 mm; zone of inhibition at 30 µg/disc [4]: 18 mm; zone of inhibition at 30 µg/disc [5]: 10 mm; zone of inhibition at 30 µg/disc [6]: 13 mm; zone of inhibition at 30 µg/disc [7]: 18 mm
O=C(N[C@H](CO)[C@H](O)c1ccc([N+](=O)[O-])cc1)C(Cl)Cl [CHLORAMPHENICOL] | – | – | – | – | – | – | – | – | – | – | – | – | – | – | – | – | – | – | – | – | zone of inhibition at 30 µg/disc [1]: 20 mm; zone of inhibition at 30 µg/disc [2]: 18 mm; zone of inhibition at 30 µg/disc [3]: 23 mm; zone of inhibition at 30 µg/disc [4]: 20 mm; zone of inhibition at 30 µg/disc [5]: 0 mm; zone of inhibition at 30 µg/disc [6]: 22 mm; zone of inhibition at 30 µg/disc [7]: 24 mm
GENTAMICIN | – | – | – | – | – | – | – | – | – | – | – | – | – | – | – | – | – | – | – | – | inhibition zone (IZ) [8]: 22 mm; inhibition zone (IZ) [9]: 18 mm; inhibition zone (IZ) [10]: 20 mm; inhibition zone (IZ) [11]: 22 mm
CCCC[S+]([O-])SC (stereo not drawn) | 0 mm | 30 mm | 34 mm | 8 mm | 30 mm | 38 mm | 0 mm | 0 mm | 0 mm | 0 mm | 22 mm | 24 mm | 0 mm | 0 mm | 8 mm | 0 mm | 12 mm | 14 mm | 0 mm | 16 mm | zone of inhibition at 500 µg/disc [28]: 18 mm
CCCCS[S+](C)[O-] (stereo not drawn) | 0 mm | 22 mm | 28 mm | 0 mm | 20 mm | 26 mm | 0 mm | 16 mm | 0 mm | 24 mm | 14 mm | 20 mm | 0 mm | 0 mm | 0 mm | 0 mm | 12 mm | 17 mm | 0 mm | 12 mm | zone of inhibition at 500 µg/disc [28]: 20 mm
CC1(C)S[C@@H]2[C@H](NC(=O)[C@H](N)c3ccccc3)C(=O)N2[C@H]1C(=O)O [AMPICILLIN] | 7 mm | – | – | 38 mm | – | – | 30 mm | – | 18 mm | – | – | – | 0 mm | – | – | 0 mm | – | – | 0 mm | – | –
CCCCS[S+]([O-])CCCC (stereo not drawn) | 8 mm | 34 mm | 40 mm | 10 mm | 34 mm | 38 mm | 0 mm | 30 mm | 0 mm | 34 mm | 10 mm | 16 mm | 0 mm | 0 mm | 0 mm | 0 mm | 8 mm | 16 mm | 0 mm | 8 mm | zone of inhibition at 500 µg/disc [28]: 8 mm
